Columns and labels:
[1] = biological target: T1, Prostaglandin G/H synthase 1 (Homo sapiens, UniProt P23219); experiment: Inhibition of COX-1 (unknown origin) using arachidonic acid as substrate preincubated for 2 mins followed by substrate addition in presence of TMPD by spectrophotometric analysis
Summary of the method: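 COX-1 with heme in 0.1 M Tris-HCl pH 8.0; arachidonic acid starts the reaction and the TMPD oxidation rate is read at 590 nm over 2 min.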

Mus musculus = experiment: Antinociceptive activity in Swiss albino mouse assessed as reduction in phenylbenzoquinone-induced abdominal constrictions at 1.8 to 7.8 mg/kg, ip pretreated for 25 mins followed by phenylbenzoquinone treatment measured after 5 mins by writhing test; assay type: functional, Abdomen; parameters: scale not given: the % may be the effect or the level left
[2] = biological target: T1, Prostaglandin G/H synthase 1; experiment: Increase in COX-1 (unknown origin) enzyme activity using arachidonic acid as substrate preincubated for 10 mins followed by substrate addition in presence of TMPD by spectrophotometric analysis relative to control
Summary of the method: (§1)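 COX-1 in 0.1 M Tris-HCl pH 8.0 with heme; colorimetric read of TMPD oxidation at 590 nm after arachidonic acid starts the reaction. Activity is taken at 10 min of incubation with compound and given as E/E0 against enzyme with solvent only (methanol, ethanol or DMSO). Triplicates; paired t test.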

[3] = biological target: T2, Prostaglandin G/H synthase 2 (Homo sapiens, UniProt P35354); experiment: Inhibition of COX-2 (unknown origin) using arachidonic acid as substrate preincubated for 2 mins followed by substrate addition in presence of TMPD by spectrophotometric analysis relative to control
T2 sequence (P35354 whole entry): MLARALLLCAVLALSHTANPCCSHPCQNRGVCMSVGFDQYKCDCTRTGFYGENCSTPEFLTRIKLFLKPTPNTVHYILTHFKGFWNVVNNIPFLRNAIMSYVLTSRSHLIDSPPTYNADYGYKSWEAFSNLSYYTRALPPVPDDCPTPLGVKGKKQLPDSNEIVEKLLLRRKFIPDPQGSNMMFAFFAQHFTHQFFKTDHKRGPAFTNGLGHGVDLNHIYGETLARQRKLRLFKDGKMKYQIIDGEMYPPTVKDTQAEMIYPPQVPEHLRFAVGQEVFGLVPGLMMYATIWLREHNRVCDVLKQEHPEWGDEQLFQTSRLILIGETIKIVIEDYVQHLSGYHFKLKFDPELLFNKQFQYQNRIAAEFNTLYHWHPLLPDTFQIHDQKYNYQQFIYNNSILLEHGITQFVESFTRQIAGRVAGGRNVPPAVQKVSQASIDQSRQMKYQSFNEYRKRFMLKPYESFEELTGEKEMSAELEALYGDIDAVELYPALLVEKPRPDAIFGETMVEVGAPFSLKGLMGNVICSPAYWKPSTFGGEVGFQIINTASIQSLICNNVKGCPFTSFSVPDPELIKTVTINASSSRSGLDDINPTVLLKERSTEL

[4] = biological target: T1, Prostaglandin G/H synthase 1; experiment: Inhibition of COX-1 (unknown origin) using arachidonic acid as substrate preincubated for 10 mins followed by substrate addition in presence of TMPD by spectrophotometric analysis relative to control; summary of the method: as §1

T1 sequence (P23219 whole entry): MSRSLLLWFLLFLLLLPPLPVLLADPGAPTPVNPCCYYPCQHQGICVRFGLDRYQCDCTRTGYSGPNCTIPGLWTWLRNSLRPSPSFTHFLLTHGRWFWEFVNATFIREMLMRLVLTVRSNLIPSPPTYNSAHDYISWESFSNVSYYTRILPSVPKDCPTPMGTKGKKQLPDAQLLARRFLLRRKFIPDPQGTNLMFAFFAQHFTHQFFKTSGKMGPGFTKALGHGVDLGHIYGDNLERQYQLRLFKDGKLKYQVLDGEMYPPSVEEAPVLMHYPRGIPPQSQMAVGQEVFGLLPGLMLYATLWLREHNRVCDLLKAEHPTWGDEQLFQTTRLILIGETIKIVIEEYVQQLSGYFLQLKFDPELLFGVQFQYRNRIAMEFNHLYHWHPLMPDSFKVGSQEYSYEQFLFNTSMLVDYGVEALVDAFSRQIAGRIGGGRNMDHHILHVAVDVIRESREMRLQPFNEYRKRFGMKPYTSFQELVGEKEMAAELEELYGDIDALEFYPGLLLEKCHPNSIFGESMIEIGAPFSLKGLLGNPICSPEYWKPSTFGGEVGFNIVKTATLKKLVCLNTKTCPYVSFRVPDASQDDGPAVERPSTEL

Row | SMILES | IC50 ([1]; read-out: IC50) [µM] | IC50 ([1]; read-out: pIC50 (converted)) [µM] | Activity (Mus musculus) [%] | Activity [2] [%] | IC50 ([3]; read-out: IC50) [µM] | IC50 ([3]; read-out: pIC50 (converted)) [µM] | inhibition [4] [%] | inhibition [1] [%]
1 | Cc1cc(C)c2c(=O)n(CCCN3CCN(c4cccc(Cl)c4)CC3)sc2n1 | 816 | 513 to 525 | >50 | – | – | – | – | –
2 | Cc1cc(C)c2c(OCCCC(=O)N3CCN(c4ccccc4)CC3)nsc2n1 | – | 1550 | – | 3 to 7 | – | – | – | –
3 | Cc1cc(C)c2c(=O)n(CCCC(=O)N3CCN(c4cccc(Cl)c4)CC3)sc2n1 | 722 | – | – | – | – | – | – | –
4 | COc1cc2c(cc1OC)CN(C(=O)CCn1sc3nc(C)cc(C)c3c1=O)CC2 | 497 | – | – | – | 303 | 288 | – | –
5 | Cc1cc(C)c2c(=O)n(CN(C)CCNc3ccccc3)sc2n1 | 219 | – | >50 | – | 494 | 5250 | 18 to 30 | –
6 | Cc1cc(C)c2c(=O)n(CCCC(=O)O)sc2n1 | 235 | – | – | – | 302 | – | – | 25 to 40
7 | Cc1cc(C)c2c(=O)n(CN3CCN(c4ccccc4F)CC3)sc2n1 | 156 | 141 | >50 | – | – | 1260 | 18 to 30 | 25 to 40
8 | Cc1cc(C)c2c(=O)n(CCC(=O)N3CCN(c4cccc(Cl)c4)CC3)sc2n1 | 242 | – | – | – | 388 | – | – | –
9 | Cc1cc(C)c2c(OCCCC(=O)O)nsc2n1 | 248 | – | – | – | 269 | 245 | – | 25 to 40
10 | CCC(C(=O)N1CCN(c2ccccc2)CC1)n1sc2nc(C)cc(C)c2c1=O (stereo unspecified) | 154 | 138 | – | – | 344 | – | 18 to 30 | 25 to 40
11 | CN1C(C(=O)Nc2ccccn2)=C(O)c2ccccc2S1(=O)=O | – | – | – | 11 | – | – | – | –
12 | Cc1cc(C)c2c(=O)n(CCC(=O)N3CCN(c4ccccc4)CC3)sc2n1 | 207 | – | – | – | 368 | – | 18 to 30 | 25 to 40
13 | O=C(CCn1sc2ccccc2c1=O)N1CCN(c2cccc(Cl)c2)CC1 | 331 | 302 | – | – | 130 | – | – | –
14 | Cc1cc(C)c2c(OC(C)C(=O)O)nsc2n1 (stereo unspecified) | 229 | – | – | – | 327 | – | – | 25 to 40
15 | Cc1cc(C)c2c(=O)n(CC(=O)N3CCN(c4cccc(Cl)c4)CC3)sc2n1 | 375 | – | – | – | 605 | – | – | –
16 | Cc1cc(C)c2c(=O)n(CCCC(=O)N3CCN(c4ccccc4)CC3)sc2n1 | 349 | – | – | – | 459 | – | – | –
17 | Cc1cc(C)c2c(=O)n(CN3CCN(C4CCCCC4)CC3)sc2n1 | – | 372 to 661 | >50 | 3 to 7 | 359 | – | – | –
18 | Cc1cc(C)c2c(OCCCC(=O)N3CCN(c4cccc(Cl)c4)CC3)nsc2n1 | 818 | 380 | – | – | – | 4570 | – | –
